The text below walks through data of ChEMBL document CHEMBL1138854, “Synthesis and antitumor activity of guanylhydrazones from 6-(2,4-dichloro-5-nitrophenyl)imidazo[2,1-b]thiazoles and 6-pyridylimidazo[2,1-b]thiazoles(1)” (2006).

The source made the active and inactive calls. No cut-off for these calls is given here.

Assay [1] in a line: Antitumor activity against prostate cell lines of the NCI60 panel. Format: functional. The note with it: Homo sapiens; for TGI: read-out: pTGI (converted). The gist of the method: (§1)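 Run by NCI in the 60-cell-line panel (details in Supporting Information). Highest concentration 10^-4 M unless noted (one case 10-2.6 M). Values expressed as -log molar concentration giving 50% growth inhibition (pGI50), total cytostasis (pTGI) or 50% cell kill (pLC50); only values >4.00 reported; mean graph midpoint is the calculated panel mean.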

A further assay concerns HL-60. As to the kind of experiment: Mitochondrial potential in HL60 cells assessed as decrease in ATP level at 0.5 uM. Format: functional, cell-based. The conditions noted are these: Homo sapiens.
A short description of assay [2]: Antitumor activity against breast cell lines of the NCI60 panel. Format: functional. The note with it: Homo sapiens; for TGI: read-out: pTGI (converted). The gist of the method:
as §1

The nature of assay [3]: Antitumor activity against ovarian cell lines of the NCI60 panel. It counts as functional. The note with it: Homo sapiens; for TGI: read-out: pTGI (converted). A digest of the protocol: as §1
Assay [4] can be described thus: Antitumor activity against leukemia cell lines of the NCI60 panel. It counts as functional. The note with it: Homo sapiens; for TGI: read-out: pTGI (converted). A digest of the protocol:
as §1

Another assay deals with NSCLC. Put plainly: Antitumor activity against NSCLC cell lines of the NCI60 panel. It counts as functional. The conditions noted are these: Homo sapiens; for TGI: read-out: pTGI (converted). A digest of the protocol:
as §1

Assay [5] in a line: Antitumor activity against CNS cell lines of the NCI60 panel. It counts as functional. The conditions noted are these: Homo sapiens; for TGI: read-out: pTGI (converted). The gist of the method:
as §1

Assay [6] can be described thus: Antitumor activity against melanoma cell lines of the NCI60 panel. Format: functional. The conditions noted are these: Homo sapiens; for TGI: read-out: pTGI (converted). The gist of the method:
as §1

Assay [7] is described as follows: Antitumor activity against renal cell lines of the NCI60 panel. It counts as functional, Homo sapiens. The conditions noted are these: Homo sapiens, renal; for TGI: read-out: pTGI (converted). A digest of the protocol: as §1
For assay [8], the target named is T1, S-adenosylmethionine decarboxylase proenzyme (Homo sapiens) (UniProt P17707).
T1 sequence (whole entry): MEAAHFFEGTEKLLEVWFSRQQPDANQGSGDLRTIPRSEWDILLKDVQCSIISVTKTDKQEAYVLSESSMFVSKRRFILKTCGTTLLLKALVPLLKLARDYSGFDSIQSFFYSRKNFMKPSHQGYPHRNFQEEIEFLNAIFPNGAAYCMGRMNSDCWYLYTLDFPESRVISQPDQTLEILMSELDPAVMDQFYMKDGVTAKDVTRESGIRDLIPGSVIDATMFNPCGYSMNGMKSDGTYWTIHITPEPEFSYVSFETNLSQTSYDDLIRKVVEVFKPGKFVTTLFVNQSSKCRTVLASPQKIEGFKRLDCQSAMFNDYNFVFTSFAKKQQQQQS
Put plainly: Inhibition of SAMDC in HL60 cells by release of radioactive CO2 from [14C-carboxyl]S-adenosylmethionine. The conditions noted are these: HL-60.

Assay [9] can be described thus: Antitumor activity against colon cell lines of the NCI60 panel. Format: functional. The note with it: Homo sapiens; for TGI: read-out: pTGI (converted). The gist of the method:
as §1

The term GI50 denotes the concentration at which growth is held to half of that of the control. Higher therefore signals lower sensitivity of the cells. For `N=C(N)N/N=C/c1c(-c2ccncc2)nc2sc(Cl)cn12`, the GI50 in [1] is 17.4 µM; in assay [2] it was 13.2 µM; in assay [3], 10.2 µM; in assay [4], 3.8 µM; in the assay with NSCLC it was 6.76 µM; in [5], 7.76 µM. In addition, the GI50 in [6] is 5.89 µM; in assay [7] it was 6.61 µM; in assay [9] it was 8.13 µM. Moreover, the TGI in assay [1] is 33.1 µM; in [2] it was 40.7 µM; in [3] it was 20.9 µM; in [4], 11.7 µM; with NSCLC it was 17 µM; in assay [5], 20 µM. The TGI in [6] is 13.8 µM; in [9], 27.5 µM. Also, the outcome (with HL-60; in assay [8]) was inactive.

Turning to `CCCc1cn2c(/C=N/NC(=N)N)c(-c3cc([N+](=O)[O-])c(Cl)cc3Cl)nc2s1`, the GI50 in assay [1] was 1.74 µM; in [2], 1.74 µM; in assay [3] it was 1.62 µM; in [4], 0.724 µM; in the assay on NSCLC, 1.74 µM; in [5], 1.66 µM. The results for the GI50 in [6], in [7] and in assay [9] were 1.66 µM, 1.66 µM and 1.48 µM, respectively. Further, the TGI in assay [1] is 3.39 µM; in [2] it was 3.47 µM; in [3], 3.02 µM; in assay [4] it was 1.95 µM; with NSCLC, 3.24 µM; in assay [5], 3.09 µM. Besides, the values for the TGI in assay [6], in assay [7] and in [9] were 3.09 µM, 3.09 µM and 2.75 µM, respectively. The result (with HL-60; in assay [8]) was inactive.

In the case of `N=C(N)N/N=C/c1c(-c2ccccn2)nc2sc(Cl)cn12`, the GI50 in assay [1] is 9.33 µM; in assay [2], 8.91 µM; in assay [3], 7.08 µM; in assay [4], 4.37 µM; with NSCLC it was 8.71 µM; in [5] it was 5.62 µM. In addition, the GI50 in [6] is 7.76 µM; in assay [7] it was 7.94 µM; in assay [9], 7.08 µM. Besides, the TGI is 17.8 µM in assay [1]; 20.9 µM in assay [2]; 14.5 µM in assay [3]; 13.2 µM in assay [4]; 18.6 µM with NSCLC; 11.5 µM in assay [5]. Also, the TGI in assay [6], in assay [7] and in assay [9] was 15.1 µM in each case.

Regarding `Cc1sc2nc(-c3ccncc3)c(/C=N/NC(=N)N)n2c1C`, the GI50 in [1] was 55 µM; in assay [2], 43.7 µM; in [3], 53.7 µM; in assay [4], 30.2 µM; in the assay with NSCLC, 38.9 µM; in assay [5] it was 38.9 µM. In addition, the figures for the GI50 in assay [6], in [7] and in assay [9] were 38 µM, 39.8 µM and 35.5 µM, respectively. The TGI in assay [2] was 91.2 µM; in assay [3] it was 97.7 µM; in assay [4], 95.5 µM; in the assay with NSCLC, 97.7 µM; in [5] it was 93.3 µM; in assay [6], 83.2 µM. For the same compound, the TGI in assay [7] is 89.1 µM; in assay [9], 79.4 µM.
